Laboratory results taken from ChEMBL document CHEMBL1124266, “Stereoelectronic factors influencing the biological activity and DNA interaction of synthetic antitumor agents modeled on CC-1065” (J Med Chem, 1988).

Test system: not listed separately
Experiment: Pseudo-first order rate constant at pH 3 followed spectrophotometrically
Assay type: ADME
Details: not given
In short: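 Acid-catalyzed cyclopropyl ring opening in methanolic buffer at pH 3, tracked by loss of the 344–370 nm absorption band. Residual long-wavelength absorbance at 2 weeks subtracted. Rate from ln(A/A₀) vs time, linear for at least 2 half-lives. Drug 20–120 µM.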

| SMILES | k |
| --- | --- |
| Cc1c[nH]c2c1C13CC1CN(C(=O)c1cc4cc(NC(N)=O)ccc4[nH]1)C3=CC2=O (stereo not given) | 1e-05 |
| Cc1c[nH]c2c1C13CC1CN(C(=O)OC(C)(C)C)C3=CC2=O (stereo not given) | 5e-06 |
| Cc1c[nH]c2c1C13CC1CN(S(C)(=O)=O)C3=CC2=O (stereo not given) | 3e-06 |
| Cc1c[nH]c2c1C13CC1CN(C(=O)c1cc4cc(NC(=O)c5cc6ccccc6o5)ccc4[nH]1)C3=CC2=O (stereo not given) | 1e-05 |
| Cc1c[nH]c2c1C13CC1CN(C(=O)c1cc4ccccc4n1C)C3=CC2=O (stereo not given) | 1e-05 |
| Cc1c[nH]c2c1C13CC1CN(C(=O)c1ccccc1)C3=CC2=O (stereo not given) | 9e-06 |
| Cc1c[nH]c2c1C13CC1CN(C(=O)c1cc4ccccc4[nH]1)C3=CC2=O (stereo not given) | 1e-05 |
| Cc1c[nH]c2c1C13CC1CN(C(=O)c1cc4ccccc4o1)C3=CC2=O (stereo not given) | 1.1e-05 |
| COc1ccc2[nH]c(C(=O)N3CC4CC45C3=CC(=O)c3[nH]cc(C)c35)cc2c1 (stereo not given) | 1e-05 |
| Cc1c[nH]c2c1C13CC1CN(C(=O)c1cc4ccccc4s1)C3=CC2=O (stereo not given) | 1.1e-05 |
| CCCCCC(=O)N1CC2CC23C1=CC(=O)c1[nH]cc(C)c13 (stereo not given) | 8e-06 |
| Cc1c[nH]c2c1C13CC1CN(C(=O)c1ccccn1)C3=CC2=O (stereo not given) | 1.2e-05 |
| Cc1c[nH]c2c1C13CC1CN(C(=O)c1ccc4ccccc4n1)C3=CC2=O (stereo not given) | 1.2e-05 |
| COc1c(O)ccc2cc(C(=O)N3CC4CC45C3=CC(=O)c3[nH]cc(C)c35)[nH]c12 (stereo not given) | 1e-05 |

Test system: L1210
Experiment: In vitro concentration required to inhibit 50% growth of murine L1210 leukemia cells
Assay type: functional
Details: Mus musculus, read-out: ID50 (the source's name)
In short: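 Mouse L1210 leukemia cells in RPMI 1634 with 5% fetal calf serum, 0.075% sodium bicarbonate, penicillin 0.1 mg/mL and streptomycin 50 μg/mL. Drug aliquots added to tubes, then cells at approximately 5 × 10³ cells/mL. Incubation 37 °C for 3 days; cell number by Coulter counter. ID₅₀ = nM concentration giving 50% growth inhibition.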

| SMILES | IC50 [nM] |
| --- | --- |
| Cc1c[nH]c2c1C13CC1CN(C(=O)c1cc4cc(NC(N)=O)ccc4[nH]1)C3=CC2=O (stereo not given) | 0.6 |
| Cc1c[nH]c2c1C13CC1CN(C(=O)OC(C)(C)C)C3=CC2=O (stereo not given) | 300 |
| Cc1c[nH]c2c1C13CC1CN(S(C)(=O)=O)C3=CC2=O (stereo not given) | 100 |
| Cc1c[nH]c2c1C13CC1CN(C(=O)c1cc4cc(NC(=O)c5cc6ccccc6o5)ccc4[nH]1)C3=CC2=O (stereo not given) | 0.02 |
| Cc1c[nH]c2c1C13CC1CN(C(=O)c1cc4ccccc4n1C)C3=CC2=O (stereo not given) | 10 |
| Cc1c[nH]c2c1C13CC1CN(C(=O)c1ccccc1)C3=CC2=O (stereo not given) | 3 |
| Cc1c[nH]c2c1C13CC1CN(C(=O)c1cc4ccccc4[nH]1)C3=CC2=O (stereo not given) | 0.2 |
| Cc1c[nH]c2c1C13CC1CN(C(=O)c1cc4ccccc4o1)C3=CC2=O (stereo not given) | 0.04 |
| COc1ccc2[nH]c(C(=O)N3CC4CC45C3=CC(=O)c3[nH]cc(C)c35)cc2c1 (stereo not given) | 0.01 |
| Cc1c[nH]c2c1C13CC1CN(C(=O)c1cc4ccccc4s1)C3=CC2=O (stereo not given) | 0.3 |
| CCCCCC(=O)N1CC2CC23C1=CC(=O)c1[nH]cc(C)c13 (stereo not given) | 3 |
| Cc1c[nH]c2c1C13CC1CN(C(=O)c1ccccn1)C3=CC2=O (stereo not given) | 10 |
| Cc1c[nH]c2c1C13CC1CN(C(=O)c1ccc4ccccc4n1)C3=CC2=O (stereo not given) | 10 |
| COc1c(O)ccc2cc(C(=O)N3CC4CC45C3=CC(=O)c3[nH]cc(C)c35)[nH]c12 (stereo not given) | 0.1 |

Test system: not listed separately
Experiment: Lipophilic/hydrophilic partitioning (RP-TLC)
Assay type: ADME
Details: 2:1 DMF-saline
In short: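 Reverse-phase TLC developed in 2:1 DMF–saline (0.9% NaCl). Plates scanned at 350 nm. R_f values averaged from two to four determinations.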

| SMILES | Rf |
| --- | --- |
| Cc1c[nH]c2c1C13CC1CN(C(=O)c1cc4cc(NC(N)=O)ccc4[nH]1)C3=CC2=O (stereo not given) | 0.89 |
| Cc1c[nH]c2c1C13CC1CN(C(=O)OC(C)(C)C)C3=CC2=O (stereo not given) | 0.35 |
| Cc1c[nH]c2c1C13CC1CN(S(C)(=O)=O)C3=CC2=O (stereo not given) | 0.82 |
| Cc1c[nH]c2c1C13CC1CN(C(=O)c1cc4cc(NC(=O)c5cc6ccccc6o5)ccc4[nH]1)C3=CC2=O (stereo not given) | 0.3 |
| Cc1c[nH]c2c1C13CC1CN(C(=O)c1ccccc1)C3=CC2=O (stereo not given) | 0.63 |
| Cc1c[nH]c2c1C13CC1CN(C(=O)c1cc4ccccc4[nH]1)C3=CC2=O (stereo not given) | 0.45 |
| COc1ccc2[nH]c(C(=O)N3CC4CC45C3=CC(=O)c3[nH]cc(C)c35)cc2c1 (stereo not given) | 0.47 |
| Cc1c[nH]c2c1C13CC1CN(C(=O)c1cc4ccccc4s1)C3=CC2=O (stereo not given) | 0.41 |
| CCCCCC(=O)N1CC2CC23C1=CC(=O)c1[nH]cc(C)c13 (stereo not given) | 0.35 |
| Cc1c[nH]c2c1C13CC1CN(C(=O)c1ccccn1)C3=CC2=O (stereo not given) | 0.76 |
| Cc1c[nH]c2c1C13CC1CN(C(=O)c1ccc4ccccc4n1)C3=CC2=O (stereo not given) | 0.5 |
| COc1c(O)ccc2cc(C(=O)N3CC4CC45C3=CC(=O)c3[nH]cc(C)c35)[nH]c12 (stereo not given) | 0.63 |

Test system: Mus musculus
Experiment: In vivo % increase in life span of treated animals (OD) over that of control mice bearing P388 leukemia
Assay type: functional
Details: not given
In short: (§1)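 Male BDF1 mice inoculated ip with 10⁶ P388 cells (tumor passaged in DBA/2 females) on day 0. Drug ip on days 1, 5, 9 in 2% DMA, 10% Emulphor 620-P, water. Six mice per group. %ILS = (median death day treated / median death day untreated control − 1) × 100, at optimum dose. 30-day survivors counted as cured.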

| SMILES | ILS [%] |
| --- | --- |
| Cc1c[nH]c2c1C13CC1CN(C(=O)c1cc4ccccc4n1C)C3=CC2=O (stereo not given) | 44 |
| Cc1c[nH]c2c1C13CC1CN(C(=O)c1cc4ccccc4o1)C3=CC2=O (stereo not given) | 110 |

Test system: Nucleic Acid
Experiment: Induced circular dichroism (ICD), expressed as molar ellipticity, in the presence of calf-thymus DNA
Assay type: functional
Details: Bos taurus
In short: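 Drug stock (1–4 mg/mL in DMA, DMF or DMSO) injected into calf-thymus DNA (11 × 10⁻⁵ M) in 0.01 M phosphate buffer pH 7.2. Final drug 0.85 × 10⁻⁵ M, base-to-drug ratio 13. Stood 24 h at room temperature before CD spectrum. Value is molar ellipticity at long-wavelength maximum, ca. 350 nm.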

| SMILES | ICD |
| --- | --- |
| Cc1c[nH]c2c1C13CC1CN(C(=O)c1cc4cc(NC(N)=O)ccc4[nH]1)C3=CC2=O (stereo not given) | 0.047 |
| Cc1c[nH]c2c1C13CC1CN(C(=O)OC(C)(C)C)C3=CC2=O (stereo not given) | 0 |
| Cc1c[nH]c2c1C13CC1CN(S(C)(=O)=O)C3=CC2=O (stereo not given) | 0 |
| Cc1c[nH]c2c1C13CC1CN(C(=O)c1cc4cc(NC(=O)c5cc6ccccc6o5)ccc4[nH]1)C3=CC2=O (stereo not given) | 0.05 |
| Cc1c[nH]c2c1C13CC1CN(C(=O)c1cc4ccccc4n1C)C3=CC2=O (stereo not given) | 0.003 |
| Cc1c[nH]c2c1C13CC1CN(C(=O)c1ccccc1)C3=CC2=O (stereo not given) | < 0.001 |
| Cc1c[nH]c2c1C13CC1CN(C(=O)c1cc4ccccc4[nH]1)C3=CC2=O (stereo not given) | 0.036 |
| Cc1c[nH]c2c1C13CC1CN(C(=O)c1cc4ccccc4o1)C3=CC2=O (stereo not given) | 0.006 |
| COc1ccc2[nH]c(C(=O)N3CC4CC45C3=CC(=O)c3[nH]cc(C)c35)cc2c1 (stereo not given) | 0.022 |
| Cc1c[nH]c2c1C13CC1CN(C(=O)c1cc4ccccc4s1)C3=CC2=O (stereo not given) | 0.007 |
| CCCCCC(=O)N1CC2CC23C1=CC(=O)c1[nH]cc(C)c13 (stereo not given) | 0 |
| Cc1c[nH]c2c1C13CC1CN(C(=O)c1ccccn1)C3=CC2=O (stereo not given) | 0 |
| Cc1c[nH]c2c1C13CC1CN(C(=O)c1ccc4ccccc4n1)C3=CC2=O (stereo not given) | 0.001 |
| COc1c(O)ccc2cc(C(=O)N3CC4CC45C3=CC(=O)c3[nH]cc(C)c35)[nH]c12 (stereo not given) | 0.037 |

Test system: Mus musculus
Experiment: In vivo optimum dose (OD), given on days 1, 5, and 9 to mice bearing P388 leukemia
Assay type: functional
Details: not given
In short: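 P388 leukemia kept by serial passage in female DBA/2 mice. Male BDF1 mice were given 10^6 cells ip on day 0. Drug was given ip on days 1, 5 and 9 in 2% DMA/10% Emulphor 620-P/water, with six mice per group. Optimum dose was in mg/kg per day. %ILS came from the median day of death versus untreated tumor-bearing controls. Mice alive at 30 days were counted as cured.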

| SMILES | OD [mg/kg/day] |
| --- | --- |
| Cc1c[nH]c2c1C13CC1CN(C(=O)c1cc4ccccc4n1C)C3=CC2=O (stereo not given) | 8 |
| Cc1c[nH]c2c1C13CC1CN(C(=O)c1cc4ccccc4o1)C3=CC2=O (stereo not given) | 0.25 |

Test system: P388
Experiment: In vivo optimum dose given on days 1, 5, and 9 to mice implanted intraperitoneally with P388 leukemia cells
Assay type: functional, Mus musculus
Details: not given
In short: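 P388 cells (10⁶/mouse) implanted ip into male BDF1 mice on day 0. Dosing ip on days 1, 5 and 9 in 2% DMA/10% Emulphor 620-P/water vehicle. Six mice per group. Optimum dose given in mg/kg per day, judged by increase in median life span.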

| SMILES | OD [mg/kg/day] |
| --- | --- |
| Cc1c[nH]c2c1C13CC1CN(C(=O)c1cc4cc(NC(N)=O)ccc4[nH]1)C3=CC2=O (stereo not given) | 0.06 |
| Cc1c[nH]c2c1C13CC1CN(S(C)(=O)=O)C3=CC2=O (stereo not given) | 25 |
| Cc1c[nH]c2c1C13CC1CN(C(=O)c1cc4cc(NC(=O)c5cc6ccccc6o5)ccc4[nH]1)C3=CC2=O (stereo not given) | 0.05 |
| Cc1c[nH]c2c1C13CC1CN(C(=O)c1ccccc1)C3=CC2=O (stereo not given) | 12 |
| Cc1c[nH]c2c1C13CC1CN(C(=O)c1cc4ccccc4[nH]1)C3=CC2=O (stereo not given) | 0.4 |
| COc1ccc2[nH]c(C(=O)N3CC4CC45C3=CC(=O)c3[nH]cc(C)c35)cc2c1 (stereo not given) | 0.05 |
| Cc1c[nH]c2c1C13CC1CN(C(=O)c1cc4ccccc4s1)C3=CC2=O (stereo not given) | 0.8 |
| CCCCCC(=O)N1CC2CC23C1=CC(=O)c1[nH]cc(C)c13 (stereo not given) | 2 |
| Cc1c[nH]c2c1C13CC1CN(C(=O)c1ccccn1)C3=CC2=O (stereo not given) | 15 |
| Cc1c[nH]c2c1C13CC1CN(C(=O)c1ccc4ccccc4n1)C3=CC2=O (stereo not given) | 6 |
| COc1c(O)ccc2cc(C(=O)N3CC4CC45C3=CC(=O)c3[nH]cc(C)c35)[nH]c12 (stereo not given) | 0.05 |

Test system: P388
Experiment: In vivo % increase in life span of treated animals (OD) over that of control mice bearing tumor, determined against P388 leukemia cells
Assay type: functional, Mus musculus
Details: not given
In short: as §1

| SMILES | ILS [%] |
| --- | --- |
| Cc1c[nH]c2c1C13CC1CN(C(=O)c1cc4cc(NC(N)=O)ccc4[nH]1)C3=CC2=O (stereo not given) | 65 |
| Cc1c[nH]c2c1C13CC1CN(S(C)(=O)=O)C3=CC2=O (stereo not given) | 60 |
| Cc1c[nH]c2c1C13CC1CN(C(=O)c1cc4cc(NC(=O)c5cc6ccccc6o5)ccc4[nH]1)C3=CC2=O (stereo not given) | 170 |
| Cc1c[nH]c2c1C13CC1CN(C(=O)c1ccccc1)C3=CC2=O (stereo not given) | 71 |
| Cc1c[nH]c2c1C13CC1CN(C(=O)c1cc4ccccc4[nH]1)C3=CC2=O (stereo not given) | 90 |
| COc1ccc2[nH]c(C(=O)N3CC4CC45C3=CC(=O)c3[nH]cc(C)c35)cc2c1 (stereo not given) | 95 |
| Cc1c[nH]c2c1C13CC1CN(C(=O)c1cc4ccccc4s1)C3=CC2=O (stereo not given) | 100 |
| CCCCCC(=O)N1CC2CC23C1=CC(=O)c1[nH]cc(C)c13 (stereo not given) | 100 |
| Cc1c[nH]c2c1C13CC1CN(C(=O)c1ccccn1)C3=CC2=O (stereo not given) | 69 |
| Cc1c[nH]c2c1C13CC1CN(C(=O)c1ccc4ccccc4n1)C3=CC2=O (stereo not given) | 142 |
| COc1c(O)ccc2cc(C(=O)N3CC4CC45C3=CC(=O)c3[nH]cc(C)c35)[nH]c12 (stereo not given) | 55 |
